In ChEMBL document CHEMBL2062435, “Synthesis and in vitro antibacterial activity of gemifloxacin derivatives containing a substituted benzyloxime moiety” (2012):

How the values were obtained:
Type in all cases: functional
Enterococcus faecium [1] = assay: Antimicrobial activity against Enterococcus faecium 10-5 after 18-24 hrs by two-fold serial dilution method
Outline: (§1)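 Agar-medium twofold serial dilution against Gram-positive and Gram-negative strains; MIC taken as the lowest compound concentration giving complete inhibition of bacterial growth after incubation at 35 °C for 18-24 h.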

Streptococcus pneumoniae [2] = assay: Antimicrobial activity against extended spectrum beta-lactamases-producing Streptococcus pneumoniae 10-1 after 18-24 hrs by two-fold serial dilution method; outline: as §1
Klebsiella pneumoniae [3] = assay: Antimicrobial activity against extended spectrum beta-lactamases-producing Klebsiella pneumoniae 10-2 after 18-24 hrs by two-fold serial dilution method; outline: as §1
Staphylococcus aureus [4] = assay: Antimicrobial activity against Staphylococcus aureus ATCC […] after 18-24 hrs by two-fold serial dilution method; outline: as §1
Staphylococcus aureus [5] = assay: Antimicrobial activity against extended spectrum beta-lactamases-producing methicillin-sensitive Staphylococcus aureus 10-14 after 18-24 hrs by two-fold serial dilution method; outline: as §1
Escherichia coli [6] = assay: Antimicrobial activity against Escherichia coli ATCC 25922 after 18-24 hrs by two-fold serial dilution method; outline: as §1
[7] = system: Staphylococcus epidermidis; assay: Antimicrobial activity against extended spectrum beta-lactamases-producing methicillin-resistant Staphylococcus epidermidis 10-10 after 18-24 hrs by two-fold serial dilution method
Outline: (§2)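 Agar twofold serial dilution MIC against clinical isolates. MIC was taken as the lowest concentration giving complete inhibition of bacterial growth after incubation at 35 °C for 18-24 h.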

Pseudomonas aeruginosa [8] = assay: Antimicrobial activity against Pseudomonas aeruginosa 10-12 after 18-24 hrs by two-fold serial dilution method; outline: as §1
Staphylococcus aureus [9] = assay: Antimicrobial activity against extended spectrum beta-lactamases-producing methicillin-resistant Staphylococcus aureus 10-11 after 18-24 hrs by two-fold serial dilution method; outline: as §2
Escherichia coli [10] = assay: Antimicrobial activity against extended spectrum beta-lactamases-producing Escherichia coli 10-4 after 18-24 hrs by two-fold serial dilution method; outline: as §1
Enterococcus faecalis [11] = assay: Antimicrobial activity against Enterococcus faecalis 10-5 after 18-24 hrs by two-fold serial dilution method; outline: as §1
Enterococcus faecalis [12] = assay: Antimicrobial activity against Enterococcus faecalis 10-6 after 18-24 hrs by two-fold serial dilution method; outline: as §1
Klebsiella pneumoniae [13] = assay: Antimicrobial activity against extended spectrum beta-lactamases-producing Klebsiella pneumoniae 10-1 after 18-24 hrs by two-fold serial dilution method; outline: as §1
Klebsiella pneumoniae [14] = assay: Antimicrobial activity against Klebsiella pneumoniae 10-2 after 18-24 hrs by two-fold serial dilution method; outline: as §1
Pseudomonas aeruginosa [15] = assay: Antimicrobial activity against extended spectrum beta-lactamases-producing Pseudomonas aeruginosa 10-5 after 18-24 hrs by two-fold serial dilution method; outline: as §1
Klebsiella pneumoniae [16] = assay: Antimicrobial activity against Klebsiella pneumoniae 10-3 after 18-24 hrs by two-fold serial dilution method; outline: as §1
Escherichia coli [17] = assay: Antimicrobial activity against Escherichia coli 10-3 after 18-24 hrs by two-fold serial dilution method; outline: as §1
Escherichia coli [18] = assay: Antimicrobial activity against extended spectrum beta-lactamases-producing Escherichia coli 10-2 after 18-24 hrs by two-fold serial dilution method; outline: as §1
[19] = system: Staphylococcus epidermidis; assay: Antimicrobial activity against extended spectrum beta-lactamases-producing methicillin-sensitive Staphylococcus epidermidis 10-13 after 18-24 hrs by two-fold serial dilution method; outline: as §1
[20] = system: Staphylococcus epidermidis; assay: Antimicrobial activity against extended spectrum beta-lactamases-producing methicillin-resistant Staphylococcus epidermidis 10-13 after 18-24 hrs by two-fold serial dilution method; outline: as §2
Klebsiella pneumoniae [21] = assay: Antimicrobial activity against extended spectrum beta-lactamases-producing Klebsiella pneumoniae 10-3 after 18-24 hrs by two-fold serial dilution method; outline: as §1
Staphylococcus aureus [22] = assay: Antimicrobial activity against extended spectrum beta-lactamases-producing methicillin-sensitive Staphylococcus aureus 10-13 after 18-24 hrs by two-fold serial dilution method; outline: as §1
Escherichia coli [23] = assay: Antimicrobial activity against extended spectrum beta-lactamases-producing Escherichia coli 10-3 after 18-24 hrs by two-fold serial dilution method; outline: as §1
Streptococcus pneumoniae [24] = assay: Antimicrobial activity against extended spectrum beta-lactamases-producing Streptococcus pneumoniae 10-4 after 18-24 hrs by two-fold serial dilution method; outline: as §1
Enterococcus faecium [25] = assay: Antimicrobial activity against Enterococcus faecium 10-9 after 18-24 hrs by two-fold serial dilution method; outline: as §1
Staphylococcus aureus [26] = assay: Antimicrobial activity against extended spectrum beta-lactamases-producing methicillin-resistant Staphylococcus aureus 10-15 after 18-24 hrs by two-fold serial dilution method; outline: as §2
Klebsiella pneumoniae [27] = assay: Antimicrobial activity against Klebsiella pneumoniae 10-4 after 18-24 hrs by two-fold serial dilution method; outline: as §1
Escherichia coli [28] = assay: Antimicrobial activity against Escherichia coli 10-1 after 18-24 hrs by two-fold serial dilution method; outline: as §1
[29] = system: Staphylococcus epidermidis; assay: Antimicrobial activity against extended spectrum beta-lactamases-producing methicillin-sensitive Staphylococcus epidermidis 10-11 after 18-24 hrs by two-fold serial dilution method; outline: as §1
Pseudomonas aeruginosa [30] = assay: Antimicrobial activity against extended spectrum beta-lactamases-producing Pseudomonas aeruginosa 10-20 after 18-24 hrs by two-fold serial dilution method; outline: as §1
Pseudomonas aeruginosa [31] = assay: Antimicrobial activity against extended spectrum beta-lactamases-producing Pseudomonas aeruginosa 10-15 after 18-24 hrs by two-fold serial dilution method; outline: as §1
Pseudomonas aeruginosa [32] = assay: Antimicrobial activity against extended spectrum beta-lactamases-producing Pseudomonas aeruginosa 10-18 after 18-24 hrs by two-fold serial dilution method; outline: as §1
Enterococcus faecalis [33] = assay: Antimicrobial activity against Enterococcus faecalis 10-7 after 18-24 hrs by two-fold serial dilution method; outline: as §1
[34] = system: Staphylococcus epidermidis; assay: Antimicrobial activity against extended spectrum beta-lactamases-producing methicillin-sensitive Staphylococcus epidermidis 10-15 after 18-24 hrs by two-fold serial dilution method; outline: as §1
Escherichia coli [35] = assay: Antimicrobial activity against Escherichia coli 10-2 after 18-24 hrs by two-fold serial dilution method; outline: as §1
Pseudomonas aeruginosa [36] = assay: Antimicrobial activity against extended spectrum beta-lactamases-producing Pseudomonas aeruginosa 10-9 after 18-24 hrs by two-fold serial dilution method; outline: as §1

SMILES | MIC (Enterococcus faecium [1]) [µg/mL] | MIC (Streptococcus pneumoniae [2]) [µg/mL] | MIC (Klebsiella pneumoniae [3]) [µg/mL] | MIC (Staphylococcus aureus [4]) [µg/mL] | MIC (Staphylococcus aureus [5]) [µg/mL] | MIC (Escherichia coli [6]) [µg/mL] | MIC [7] [µg/mL] | MIC (Pseudomonas aeruginosa [8]) [µg/mL] | MIC (Staphylococcus aureus [9]) [µg/mL] | MIC (Escherichia coli [10]) [µg/mL] | MIC (Enterococcus faecalis [11]) [µg/mL] | MIC (Enterococcus faecalis [12]) [µg/mL] | MIC (Klebsiella pneumoniae [13]) [µg/mL] | MIC (Klebsiella pneumoniae [14]) [µg/mL] | MIC (Pseudomonas aeruginosa [15]) [µg/mL] | MIC (Klebsiella pneumoniae [16]) [µg/mL] | MIC (Escherichia coli [17]) [µg/mL] | MIC (Escherichia coli [18]) [µg/mL] | MIC [19] [µg/mL] | MIC [20] [µg/mL] | also measured
COc1ccc(CO/N=C2\CN(c3nc4c(cc3F)c(=O)c(C(=O)O)cn4C3CC3)CC2CN)cc1.CS(=O)(=O)O (racemic) | 4 | 0.125 | 128 | 0.015 | 0.03 | 0.06 | 0.5 | 2 | 1 | 2 | 0.125 | 2 | 64 | 128 | 4 | 4 | 8 | 128 | 0.03 | 0.5 | MIC (Klebsiella pneumoniae [21]): 128 µg/mL; MIC (Staphylococcus aureus [22]): 0.015 µg/mL; MIC (Escherichia coli [23]): 16 µg/mL; MIC (Streptococcus pneumoniae [24]): 0.125 µg/mL; MIC (Enterococcus faecium [25]): 8 µg/mL; MIC (Staphylococcus aureus [26]): 0.25 µg/mL; MIC (Klebsiella pneumoniae [27]): 128 µg/mL; MIC (Escherichia coli [28]): 32 µg/mL; MIC [29]: 0.5 µg/mL; MIC (Pseudomonas aeruginosa [30]): 2 µg/mL; MIC (Pseudomonas aeruginosa [31]): 8 µg/mL; MIC (Pseudomonas aeruginosa [32]): 4 µg/mL; MIC (Enterococcus faecalis [33]): 1 µg/mL; MIC [34]: 2 µg/mL; MIC (Escherichia coli [35]): 2 µg/mL; MIC (Pseudomonas aeruginosa [36]): 4 µg/mL
CS(=O)(=O)O.NCC1CN(c2nc3c(cc2F)c(=O)c(C(=O)O)cn3C2CC2)C/C1=N\OCc1ccccc1 (racemic) | 4 | 0.25 | 64 | < 0.008 | 0.03 | 0.03 | 1 | 4 | 4 | 4 | 1 | 4 | 32 | 32 | 8 | 2 | 8 | 32 | 0.06 | 1 | MIC (Klebsiella pneumoniae [21]): 32 µg/mL; MIC (Staphylococcus aureus [22]): 0.015 µg/mL; MIC (Escherichia coli [23]): 32 µg/mL; MIC (Streptococcus pneumoniae [24]): 0.06 µg/mL; MIC (Enterococcus faecium [25]): 8 µg/mL; MIC (Staphylococcus aureus [26]): 0.5 µg/mL; MIC (Klebsiella pneumoniae [27]): 128 µg/mL; MIC (Escherichia coli [28]): 16 µg/mL; MIC [29]: 1 µg/mL; MIC (Pseudomonas aeruginosa [30]): 2 µg/mL; MIC (Pseudomonas aeruginosa [31]): 4 µg/mL; MIC (Pseudomonas aeruginosa [32]): 1 µg/mL; MIC (Enterococcus faecalis [33]): 2 µg/mL; MIC [34]: 8 µg/mL; MIC (Escherichia coli [35]): 4 µg/mL; MIC (Pseudomonas aeruginosa [36]): 2 µg/mL
COc1cc(CO/N=C2\CN(c3nc4c(cc3F)c(=O)c(C(=O)O)cn4C3CC3)CC2CN)cc(OC)c1OC.CS(=O)(=O)O (racemic) | 8 | 1 | > 128 | 0.125 | 0.125 | 0.5 | 2 | 0.125 | 2 | 8 | 1 | 4 | > 128 | > 128 | 8 | 8 | 16 | > 128 | 2 | 0.5 | MIC (Klebsiella pneumoniae [21]): > 128 µg/mL; MIC (Staphylococcus aureus [22]): 1 µg/mL; MIC (Escherichia coli [23]): 16 µg/mL; MIC (Streptococcus pneumoniae [24]): 8 µg/mL; MIC (Enterococcus faecium [25]): 8 µg/mL; MIC (Staphylococcus aureus [26]): 0.25 µg/mL; MIC (Klebsiella pneumoniae [27]): > 128 µg/mL; MIC (Escherichia coli [28]): 128 µg/mL; MIC [29]: 8 µg/mL; MIC (Pseudomonas aeruginosa [30]): 0.5 µg/mL; MIC (Pseudomonas aeruginosa [31]): 8 µg/mL; MIC (Pseudomonas aeruginosa [32]): 4 µg/mL; MIC (Enterococcus faecalis [33]): 2 µg/mL; MIC [34]: 8 µg/mL; MIC (Escherichia coli [35]): 16 µg/mL; MIC (Pseudomonas aeruginosa [36]): 8 µg/mL
COc1cc(CO/N=C2\CN(c3nc4c(cc3F)c(=O)c(C(=O)O)cn4C3CC3)CC2CN)cc(Cl)c1OC.CS(=O)(=O)O (racemic) | 8 | 0.06 | > 128 | < 0.008 | 0.015 | 0.015 | 2 | 16 | 4 | 16 | 0.25 | 4 | > 128 | 128 | 16 | 8 | 128 | > 128 | 0.015 | 0.25 | MIC (Klebsiella pneumoniae [21]): > 128 µg/mL; MIC (Staphylococcus aureus [22]): 0.015 µg/mL; MIC (Escherichia coli [23]): > 128 µg/mL; MIC (Streptococcus pneumoniae [24]): 0.03 µg/mL; MIC (Enterococcus faecium [25]): 16 µg/mL; MIC (Staphylococcus aureus [26]): 0.25 µg/mL; MIC (Klebsiella pneumoniae [27]): > 128 µg/mL; MIC (Escherichia coli [28]): > 128 µg/mL; MIC [29]: 2 µg/mL; MIC (Pseudomonas aeruginosa [30]): 8 µg/mL; MIC (Pseudomonas aeruginosa [31]): 32 µg/mL; MIC (Pseudomonas aeruginosa [32]): 16 µg/mL; MIC (Enterococcus faecalis [33]): 2 µg/mL; MIC [34]: 4 µg/mL; MIC (Escherichia coli [35]): 16 µg/mL; MIC (Pseudomonas aeruginosa [36]): 16 µg/mL
